Source: PubChem BioAssay
TRPC6 inhibitor: blocks the mouse TRPC6 cation channel; AID 2553; HEK293-TRPC6, membrane potential dye, ACh-evoked depolarization; active compounds read low; 1.1% of 310,000 active; B-score at 10 µM; Q61143;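 active = B-score under library mean minus 3 SD, initial fluorescence not abnormally high, positive integrated signal ratio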;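 also: B-score derived from integrated fluorescence ratio over the kinetic read; more negative B-score means stronger inhibition of depolarization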
TRPC6 activator: activates the mouse TRPC6 cation channel. Q61143. HEK293-TRPC6 membrane potential dye fluorescence; active compounds read high. B-score at 10 µM. 0.13% of 310,000 active. AID 2550;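 active = B-score of the integrated fluorescence ratio above library mean plus 3 SD, and starting fluorescence ratio within library mean plus 5 SD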;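 also: higher score means more depolarization so channel activation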
TRPC4 block: TRPC4 (mouse) channel inhibition; 0.39% of 300,000 active; HEK293 TRPC4beta/mu-opioid, DAMGO-evoked Fluo4 calcium flux; active compounds read low; Q9QUQ5; B-score at 10 µM; AID 2247;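 active = B-score over 3 SD under the library average, no early fluorescence shift, positive overall ratio signal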
Target sequence (Q9QUQ5 whole entry, looked up): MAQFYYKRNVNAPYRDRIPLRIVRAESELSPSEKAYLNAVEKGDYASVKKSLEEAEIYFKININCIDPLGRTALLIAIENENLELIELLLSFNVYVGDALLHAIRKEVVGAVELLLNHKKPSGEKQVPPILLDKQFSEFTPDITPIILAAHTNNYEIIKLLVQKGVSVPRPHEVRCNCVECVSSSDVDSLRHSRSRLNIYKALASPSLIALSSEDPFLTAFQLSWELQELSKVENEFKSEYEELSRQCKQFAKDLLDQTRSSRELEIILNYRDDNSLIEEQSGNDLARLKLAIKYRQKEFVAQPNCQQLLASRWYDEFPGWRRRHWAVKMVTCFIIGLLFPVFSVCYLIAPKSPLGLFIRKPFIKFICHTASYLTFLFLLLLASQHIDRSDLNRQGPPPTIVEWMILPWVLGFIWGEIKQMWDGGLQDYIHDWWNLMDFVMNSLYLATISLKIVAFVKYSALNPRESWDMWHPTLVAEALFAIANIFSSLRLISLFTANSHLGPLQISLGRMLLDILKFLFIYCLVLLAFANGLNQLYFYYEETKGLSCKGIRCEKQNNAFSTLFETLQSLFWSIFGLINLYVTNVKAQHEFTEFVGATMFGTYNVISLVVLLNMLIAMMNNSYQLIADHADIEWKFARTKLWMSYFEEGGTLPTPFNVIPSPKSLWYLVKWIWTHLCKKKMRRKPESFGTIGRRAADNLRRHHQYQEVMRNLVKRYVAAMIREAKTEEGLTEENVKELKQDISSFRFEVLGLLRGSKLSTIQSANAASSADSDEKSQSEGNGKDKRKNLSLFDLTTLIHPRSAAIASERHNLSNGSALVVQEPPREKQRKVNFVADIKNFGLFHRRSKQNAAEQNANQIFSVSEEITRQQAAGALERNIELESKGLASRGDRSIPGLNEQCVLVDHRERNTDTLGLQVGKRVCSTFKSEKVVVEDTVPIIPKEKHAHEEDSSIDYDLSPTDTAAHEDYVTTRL
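Signal: kinetic Fluo4 fluorescence imaging of calcium influx. Material: stable TRPC4beta/mu-opioid receptor HEK293 cells. Probe or stimulus: DAMGO in two steps, submaximal then maximal.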
TRPC4 agonist: opens the mouse TRPC4 cation channel. HEK293 TRPC4beta/mu-opioid, Fluo4 calcium fluorescence; active compounds read high. Q9QUQ5. B-score at 10 µM. 0.49% of 310,000 active;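 active = B-score above 5 SD of library B-scores, and initial fluorescence ratio not above library mean plus 5 SD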;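 also: positive B-score marks a calcium rise read as TRPC4 activation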
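Assay system: HEK293 stable line with TRPC4beta plus mu-opioid receptor. Times: dye 45 min RT, read 110 s. Measured by: kinetic Fluo4 calcium fluorescence. Measure: B score of integrated ratio. Controls: assay buffer as low control, maximal DAMGO as high control.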
TRPC4 potent: TRPC4 (mouse) allosteric potentiation; B-score at 10 µM; HEK293 TRPC4beta/mu-opioid, DAMGO EC20, Fluo-4 Ca2+ flux; active compounds read high; 0.42% of 310,000 active; AID 2227;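 active = B-score of calcium response area above 5 SD of library B-scores, with initial fluorescence ratio within 5 SD of library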;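 also: B-score of integrated fluorescence ratio over time as area under calcium response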
TRPC4 sel inh 2: mouse TRPC4 off-target activity of TRPC6 inhibitors, second screen. 42% of 920 active. inhibition, % at 10 µM. HEK293 TRPC4/MOR, membrane potential dye fluorescence; channel activated by saturating DAMGO dose. shares compounds with TRPC6 inhibitor;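 active = compounds whose fluorescence signal differed from control wells by over 3 SD, either direction, in both duplicate plates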
TRPC4 spec: tests whether TRPC6 inhibitors also affect mouse TRPC4. shares compounds with TRPC6 inhibitor. HEK293 TRPC4/mu-opioid, membrane potential fluorescence. activity change, negative = inhibition, % at 10 µM. 61% of 920 active;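 active = rise or fall in signal beyond 3 SD of buffer-only wells in both replicate plates, either sign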;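 also: integrated kinetic ratio of fluorescence range over baseline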
HEK293 MPD ctr 2-1: second counter-screen for TRPC6 inhibitors: parental HEK293 cells | 31% of 920 active | signal change vs control, % at 10 µM | AID 2779 | shares compounds with TRPC6 inhibitor | parental HEK293 membrane potential dye fluorescence; maximal acetylcholine challenge after compound addition;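 active = membrane potential signal moving either way by over 3 SD of the maximum-effect control, in both duplicate plates, meaning non-specific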
HEK293 MPD ctr-1: checks TRPC6 inhibitor effects in parental HEK293 cells; shares compounds with TRPC6 inhibitor; parental HEK293 membrane potential dye fluorescence; membrane potential signal change, % at 10 µM; 60% of 920 active;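 active = membrane potential signal shifting up or down by more than 3 SD of buffer-only wells, on both duplicate plates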
HEK293 MPD ctr-2: parental HEK293 nonspecific activity of TRPC6 modulators. shares compounds with TRPC6 inhibitor. membrane potential dye fluorescence. membrane potential signal change, % at 10 µM. 51% of 2,400 active;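 active = membrane potential signal moves up or down beyond 5 SD from buffer-only wells, on both duplicate plates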
HEK293 MPD ctr 2-2: second check of TRPC6 modulator effects in parental HEK293 cells; shares compounds with TRPC6 inhibitor; membrane potential dye fluorescence; after compound, maximal acetylcholine stimulation; inhibition, % at 10 µM; 14% of 2,400 active; AID 488926;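 active = membrane potential signal drops by more than 5 SD from the mean control signal, in both duplicate plates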;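 also: plate controls were acetylcholine ECmax control wells for no effect and buffer only wells for full effect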
TRPC4/MOR mod: mouse TRPC4 off-target activity of TRPC6 modulators | shares compounds with TRPC6 inhibitor | HEK293 TRPC4/mu-opioid, membrane potential fluorescence | percent change from control (negative = decrease, positive = increase), % at 10 µM | 69% of 2,400 active | AID 488927;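 active = membrane potential signal moved up or down beyond 5 SD of buffer control wells, in both duplicate plates, actives on both sides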;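 also: plate controls were assay buffer wells for no effect and DAMGO maximal-effect wells for full effect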
TRPC4/MOR inh 2: second check of whether TRPC6 modulators also affect mouse TRPC4; shares compounds with TRPC6 inhibitor; HEK293 TRPC4/mu-opioid, membrane potential dye fluorescence; stimulated with maximal-effect DAMGO; inhibition, % at 10 µM; 55% of 2,400 active;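 active = drop in membrane potential signal beyond 5 SD of the control wells in both duplicate plates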;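 also: TRPC4 counter screen for TRPC6 hits run under conditions tuned for TRPC6 not TRPC4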
TRPC6 inh conf: confirmation of mouse TRPC6 inhibitors; AID 488960; HEK293-TRPC6, membrane potential dye, ACh-evoked depolarization; 43% of 3,300 active; inhibition, % at 10 µM; shares compounds with TRPC6 inhibitor;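 active = fluorescence ratio falls more than 5 SD below the full-stimulation control mean, in both duplicate runs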;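 also: integrated fluorescence ratio of peak minus minimum over baseline after agonist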
TRPC6 act conf: mouse TRPC6 activator confirmation. shares compounds with TRPC6 inhibitor. AID 488961. HEK293-TRPC6 membrane potential dye fluorescence, FDSS. activation, % at 10 µM. 11% of 2,800 active;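 active = ratio signal rise beyond 5 SD above unstimulated control wells' mean, seen in both duplicate runs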;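 also: plate controls were buffer EC0 wells for no effect and acetylcholine ECmax response for full effect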
Starred values were filed as active, the others as inactive; i = inactive; x = no result shown. Shown are actives, neighbours in structure and some others; about 2.3% of the full set was active somewhere.

SMILES	TRPC6 inhibitor	TRPC6 activator	TRPC4 block	TRPC4 agonist	TRPC4 potent	HEK293 MPD ctr-2	HEK293 MPD ctr 2-2	TRPC4/MOR mod	TRPC4/MOR inh 2	TRPC6 inh conf	TRPC6 act conf	others
O=C1NC(=O)C(Cc2ccccc2)(c2cccnc2)N1 (stereo not given)	i	i	i	i	i	x	x	x	x	x	x
CCCN1CCCc2cc(CN(CCCN3CCOCC3)C(=O)Nc3ccc(OCC)cc3)ccc21	-5.3*	i	i	i	i	i	i	i	38%*	i	i
O=C1c2cccc3cccc(c23)C(=O)N1CCN1CCN(CC(O)COc2ccccc2)CC1 (stereo not given)	-5.2*	i	i	i	i	i	i	i	i	i	i
COCc1cc(C)nc(SCC[N+](C)(C)CC(=O)Nc2cccc(C)c2)c1C#N	-7*	i	i	i	i	x	x	x	x	i	i	TRPC4 sel inh 2=i;TRPC4 spec=-13%*;HEK293 MPD ctr 2-1=i;HEK293 MPD ctr-1=-170%*
CCN(c1ccc(NC(=O)c2cccc(S(=O)(=O)N3CCN(C)CC3)c2)cc1)C(C)C	i	i	i	i	i	x	x	x	x	x	x
Cn1c(-c2ccc3c(c2)OCO3)cnc1NCc1ccccc1	-5.8*	i	i	i	i	i	i	i	56%*	36%*	i
Cc1cc(N2CCOCC2)nc2ccc(NC(=O)CCC(=O)N3CCN(c4ccccc4F)CC3)cc12	-6.6*	i	i	i	i	-67%*	i	-16%*	i	i	i
COCCN(C(=O)Cn1nnc2ccccc21)C(C(=O)NC1CCCCC1)c1ccc(OC)cc1OC (stereo not given)	i	38*	i	i	i	818%*	173%*	163%*	i	x	354%*
c1csc(COc2ccccc2CNC2CCCCC2)c1	-11*	13*	-10*	i	i	514%*	120%*	109%*	90%*	111%*	163%*
S=C(NCCN1CCOCC1)N1CCN(c2cccc(Cl)c2)CC1	i	i	i	i	i	x	x	x	x	x	x
CC(C)=Cc1oc2ccc([N+](=O)[O-])cc2c1N1CCOCC1	i	i	i	i	i	x	x	x	x	x	x
COC(=O)CS(=O)(=O)c1cc(Br)cc2c1N(C(C)=O)CC2	i	i	i	i	i	x	x	x	x	x	x
Cc1cccn2c(=O)c(C(=O)NCCCN3CC(C)CC(C)C3)c(O)nc12 (stereo not given)	-5.1*	i	i	73*	i	-140%*	i	i	i	i	i
CCN(CC)CCNC(=O)COc1ccc(OC)cc1	i	i	i	i	i	x	x	x	x	x	x
CC(=O)N1CCN(c2nc(CC(C)C)c3c(c2C#N)CCC3)CC1	i	i	i	i	i	x	x	x	x	x	x
O=C(Nc1ccccc1C(=O)Nc1ccncc1)c1cccc([N+](=O)[O-])c1	i	i	i	i	i	x	x	x	x	x	x
Cc1sc2c3ccsc3ccc2[n+]1C	-8.6*	i	i	i	i	-292%*	71%*	-50%*	58%*	68%*	i
COc1ccc(CN2CCOCCOCCN(Cc3ccc(OC)cc3)CCOCCOCC2)cc1	i	i	i	i	i	x	x	x	x	x	x
CCCCC/C(=N\NC(=O)Nc1ccccc1)c1ccccc1	i	i	i	i	i	x	x	x	x	x	x
COc1ccc(NC(=O)CCCCCN2C(=O)[C@@H]3Cc4ccccc4CN3C2=O)cc1Cl	-7.4*	i	i	i	i	i	i	i	i	i	i
COc1ccccc1C(=O)Nc1ccnn1C1CCN(C/C=C/c2ccc(F)cc2)CC1	i	i	i	i	i	x	x	x	x	x	x
Cc1ccc(-c2[nH]c3ccccc3c2SCCN)cc1	-6.7*	i	-7*	i	i	x	x	x	x	i	i	TRPC4 sel inh 2=36%*;TRPC4 spec=-12%*;HEK293 MPD ctr 2-1=i;HEK293 MPD ctr-1=-296%*
CCN1C(=O)/C(=C/C=C2\N(CC)c3cc(S(=O)(=O)N(C)C)ccc3N2c2ccccc2)SC1=S	i	16*	i	i	20*	366%*	i	87%*	i	i	i
COc1ccc(N2CCc3c(C)nc4c(OC)cccc4c32)cc1	-8*	i	i	i	i	x	x	x	x	58%*	i	TRPC4 sel inh 2=52%*;TRPC4 spec=-24%*;HEK293 MPD ctr 2-1=i;HEK293 MPD ctr-1=-320%*
c1ccc2c(N3CCCCC3)nc(N3CCCC3)nc2c1	i	i	i	i	i	x	x	x	x	x	x
O=C(Nc1ccncc1)C1CCN(S(=O)(=O)c2ccc(Cl)cc2)CC1	i	i	i	i	i	x	x	x	x	x	x
CCn1cc(C(=O)N[C@H](C(=O)NCCO)C(C)C)c(=O)c2cc3c(cc21)OCO3	i	i	i	i	i	x	x	x	x	x	x
Cn1cccc1/C=C1\Cc2ccccc2C1=O	i	i	i	i	i	x	x	x	x	x	x
Cc1[nH][nH]c(=O)c1C=NCc1cccc(C(F)(F)F)c1	i	i	i	i	i	x	x	x	x	x	x
Cc1cccc(-c2nsc(SCC(=O)Nc3nccs3)n2)c1	-5.7*	i	i	i	i	i	i	i	i	i	i
